SMILES strings stand for the structures. pIC50: −log10 of the molar value. Values after ≈ are worked out from the molar mass of the structure shown. Bounds are passed on as bounds.

One may read the IC50 as the midpoint of a concentration-inhibition curve. Low readings indicate greater potency in that assay, high ones weaker potency in that assay. As a reminder, the pIC50 is the negative decadic logarithm of the IC50, by convention in mol/L.

The nature of test [1]: Inhibition of bocillin FL binding to Escherichia coli MC4100 penicillin-binding protein 4. The method in brief:
(§1)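 Isolated E. coli MC4100 PBPs were competed with 10 drug concentrations from 0.016 μg/ml to 8 μg/ml, then labeled with Bocillin FL. Fluorescent PBP bands were imaged. IC50 is the concentration giving 50% inhibition of Bocillin FL binding to each PBP relative to a no-drug control.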

The nature of test [2]: Inhibition of bocillin FL binding to Escherichia coli MC4100 penicillin-binding protein 3. An outline of the steps:
as §1

A short description of test [3]: Inhibition of bocillin FL binding to Pseudomonas aeruginosa PAO1 penicillin-binding protein 1a. The method in brief: (§2)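 P. aeruginosa PAO1 PBPs were isolated and competed with 10 drug concentrations from 0.06 μg/ml to 32 μg/ml before Bocillin FL labeling. Bands were detected by fluorescence imaging. IC50 was taken as 50% inhibition of Bocillin FL binding versus the no-drug sample.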

Test [4] deals with T1, Cell shape peptidoglycan synthetase penicillin-binding protein 2 (Escherichia coli, UniProt Q2TL65).
T1 sequence (Q2TL65 whole entry): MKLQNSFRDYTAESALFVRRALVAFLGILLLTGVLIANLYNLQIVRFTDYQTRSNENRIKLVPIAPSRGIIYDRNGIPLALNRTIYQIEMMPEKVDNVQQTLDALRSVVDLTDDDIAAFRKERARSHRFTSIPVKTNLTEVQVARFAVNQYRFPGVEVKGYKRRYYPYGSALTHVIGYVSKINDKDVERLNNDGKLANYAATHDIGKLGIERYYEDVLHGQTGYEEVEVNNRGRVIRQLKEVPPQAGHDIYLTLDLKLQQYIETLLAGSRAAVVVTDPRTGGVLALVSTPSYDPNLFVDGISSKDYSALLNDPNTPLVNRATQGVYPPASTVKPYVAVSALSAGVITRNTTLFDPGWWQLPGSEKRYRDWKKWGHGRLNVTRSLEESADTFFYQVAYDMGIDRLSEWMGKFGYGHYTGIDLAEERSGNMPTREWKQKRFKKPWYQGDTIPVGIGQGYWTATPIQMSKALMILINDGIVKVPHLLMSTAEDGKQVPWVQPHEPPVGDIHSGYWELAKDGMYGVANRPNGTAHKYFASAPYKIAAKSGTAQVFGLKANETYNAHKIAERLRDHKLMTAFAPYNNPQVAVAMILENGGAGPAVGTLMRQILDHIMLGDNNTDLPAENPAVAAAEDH
The test can be described thus: Inhibition of bocillin FL binding to Escherichia coli MC4100 penicillin-binding protein 2. The method in brief:
(§3)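 Isolated E. coli MC4100 PBPs; competition with drug at 10 concentrations, 0.016 μg/ml to 8 μg/ml, then Bocillin FL labeling. Gel bands visualized by imaging. IC50 is the concentration giving 50% inhibition of Bocillin FL binding relative to a no-drug control.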

Test [5] has as its target Penicillin-binding protein 3 (Pseudomonas aeruginosa, UniProt Q51504). The test is described as follows: Inhibition of bocillin FL binding to Pseudomonas aeruginosa PAO1 penicillin-binding protein 3. An outline of the steps:
(§4)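 Isolated P. aeruginosa PAO1 PBPs; drug added at 10 concentrations, 0.06 μg/ml to 32 μg/ml, before Bocillin FL labeling. Labeled PBPs imaged. IC50 is the drug level cutting Bocillin FL binding by 50% versus a no-drug sample.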

The nature of test [6]: Inhibition of bocillin FL binding to Escherichia coli MC4100 penicillin-binding protein 1a. The method in brief: as §3
A short description of test [7]: Inhibition of bocillin FL binding to Pseudomonas aeruginosa PAO1 penicillin-binding protein 5/6. An outline of the steps: as §4
A short description of test [8]: Inhibition of bocillin FL binding to Escherichia coli MC4100 penicillin-binding protein 5. The method in brief:
as §1

Test [9] has as its target T2, Penicillin-binding protein 2 (Pseudomonas aeruginosa, UniProt Q9X6V3).
T2 sequence (Q9X6V3 whole entry): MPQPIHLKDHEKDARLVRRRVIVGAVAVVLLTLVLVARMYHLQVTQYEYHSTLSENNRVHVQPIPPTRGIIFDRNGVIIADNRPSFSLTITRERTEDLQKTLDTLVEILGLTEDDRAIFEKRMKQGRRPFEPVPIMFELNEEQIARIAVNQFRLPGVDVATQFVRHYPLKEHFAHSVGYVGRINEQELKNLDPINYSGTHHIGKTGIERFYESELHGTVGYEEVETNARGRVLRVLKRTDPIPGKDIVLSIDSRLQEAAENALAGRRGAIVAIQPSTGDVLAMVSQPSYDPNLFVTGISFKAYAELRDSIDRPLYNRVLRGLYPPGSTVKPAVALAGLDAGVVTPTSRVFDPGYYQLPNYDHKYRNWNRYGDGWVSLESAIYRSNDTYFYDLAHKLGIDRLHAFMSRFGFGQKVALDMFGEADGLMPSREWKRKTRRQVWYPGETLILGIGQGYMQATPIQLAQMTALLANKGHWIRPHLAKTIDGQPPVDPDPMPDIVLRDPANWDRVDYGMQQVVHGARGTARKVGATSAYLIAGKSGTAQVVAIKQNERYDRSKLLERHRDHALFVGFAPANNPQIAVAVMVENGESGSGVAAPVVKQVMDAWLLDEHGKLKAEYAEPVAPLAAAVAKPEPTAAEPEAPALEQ
The test is described as follows: Inhibition of bocillin FL binding to Pseudomonas aeruginosa PAO1 penicillin-binding protein 2. An outline of the steps:
as §4

Test [10] in a line: Inhibition of bocillin FL binding to Escherichia coli MC4100 penicillin-binding protein 6. An outline of the steps:
as §1

The nature of test [11]: Inhibition of bocillin FL binding to Escherichia coli MC4100 penicillin-binding protein 1b. An outline of the steps: as §1
Test [12] in a line: Inhibition of bocillin FL binding to Pseudomonas aeruginosa PAO1 penicillin-binding protein 4. An outline of the steps:
as §2

Test [13] has as its target T3, Penicillin-binding protein 1B (Pseudomonas aeruginosa, UniProt Q9X6W0).
T3 sequence (Q9X6W0 whole entry): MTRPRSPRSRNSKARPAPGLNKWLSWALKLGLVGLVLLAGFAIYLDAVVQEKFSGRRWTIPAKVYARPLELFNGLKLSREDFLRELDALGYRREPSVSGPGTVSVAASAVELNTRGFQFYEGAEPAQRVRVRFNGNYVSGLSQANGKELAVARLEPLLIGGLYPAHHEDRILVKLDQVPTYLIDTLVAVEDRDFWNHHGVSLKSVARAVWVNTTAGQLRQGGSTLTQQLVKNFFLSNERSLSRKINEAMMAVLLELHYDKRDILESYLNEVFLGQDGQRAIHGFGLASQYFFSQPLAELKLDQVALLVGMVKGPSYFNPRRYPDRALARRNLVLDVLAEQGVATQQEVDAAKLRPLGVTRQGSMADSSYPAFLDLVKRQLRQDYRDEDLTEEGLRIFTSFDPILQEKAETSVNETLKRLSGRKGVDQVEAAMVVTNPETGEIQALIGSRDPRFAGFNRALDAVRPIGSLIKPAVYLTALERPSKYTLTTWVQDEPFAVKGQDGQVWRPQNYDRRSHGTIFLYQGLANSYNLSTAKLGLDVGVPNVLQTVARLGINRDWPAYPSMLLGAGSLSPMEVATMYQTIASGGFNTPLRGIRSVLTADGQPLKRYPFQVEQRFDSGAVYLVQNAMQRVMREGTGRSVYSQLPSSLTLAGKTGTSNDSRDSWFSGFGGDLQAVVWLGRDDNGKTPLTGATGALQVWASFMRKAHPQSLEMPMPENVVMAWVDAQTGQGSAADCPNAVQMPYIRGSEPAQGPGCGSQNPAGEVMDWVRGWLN
The test is described as follows: Inhibition of bocillin FL binding to Pseudomonas aeruginosa PAO1 penicillin-binding protein 1b. The method in brief: as §4

Penicillin-binding protein 3, sequence (Q51504 whole entry): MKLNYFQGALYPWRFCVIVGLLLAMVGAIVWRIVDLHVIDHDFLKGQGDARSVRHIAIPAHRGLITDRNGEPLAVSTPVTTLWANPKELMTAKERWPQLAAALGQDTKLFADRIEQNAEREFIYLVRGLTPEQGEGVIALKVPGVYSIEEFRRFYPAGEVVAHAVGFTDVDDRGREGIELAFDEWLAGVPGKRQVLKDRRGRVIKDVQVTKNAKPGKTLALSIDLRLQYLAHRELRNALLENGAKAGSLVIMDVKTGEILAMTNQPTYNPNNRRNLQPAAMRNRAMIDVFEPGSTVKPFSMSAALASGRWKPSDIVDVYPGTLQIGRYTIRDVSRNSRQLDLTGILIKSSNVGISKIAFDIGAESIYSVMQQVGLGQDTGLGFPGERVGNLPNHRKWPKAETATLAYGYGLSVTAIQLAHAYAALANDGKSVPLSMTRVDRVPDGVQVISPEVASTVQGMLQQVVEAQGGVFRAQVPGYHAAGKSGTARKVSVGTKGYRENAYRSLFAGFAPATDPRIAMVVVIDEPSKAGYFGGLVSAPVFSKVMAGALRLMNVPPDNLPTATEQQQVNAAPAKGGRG

On to `C[C@H]1[C@H](NC(=O)/C(=N\OC(C)(C)C(=O)O)c2csc(N)n2)C(=O)N1S(=O)(=O)O` (stereo in doubt) [AZTREONAM], for which the IC50 in [1] is above 8 µg/mL; in test [2], 0.03 µg/mL (≈ 0.0689 µM); in [3], 2 µg/mL (≈ 4.59 µM); in test [6], above 8 µg/mL; in [7] it was above 16 µg/mL; in test [8], above 8 µg/mL. The figures for the IC50 in [10], in test [11] and in test [12] were above 8 µg/mL, above 8 µg/mL and 16 µg/mL (≈ 36.7 µM), respectively. The pIC50 in test [4] was below 4.74; in test [5] it was 7.16; in test [9], 4.43.
On to `C[C@@H](O)[C@H]1C(=O)N2C(C(=O)O)=C(SCCNC=N)C[C@H]12` [IMIPENEM ANHYDROUS], for which the IC50 in test [1] amounted to 0.01 µg/mL (≈ 0.0334 µM); in [2], 8 µg/mL (≈ 26.7 µM); in test [3], 0.5 µg/mL (≈ 1.67 µM); in test [6], 0.5 µg/mL (≈ 1.67 µM); in test [7], 2 µg/mL (≈ 6.68 µM); in test [8], 0.5 µg/mL (≈ 1.67 µM). Moreover, the IC50 in test [10] stood at 0.1 µg/mL (≈ 0.334 µM); in [11], 0.5 µg/mL (≈ 1.67 µM); in [12], 0.01 µg/mL (≈ 0.0334 µM). Also, the pIC50 in test [4] is 7.48; in test [5], 6.48; in [13], 5.78; in [9], 6.48.
On to `CO/N=C(\C(=O)N[C@@H]1C(=O)N2C(C(=O)[O-])=C(C[N+]3(C)CCCC3)CS[C@H]12)c1csc(N)n1`, for which the IC50 was above 4 µg/mL in test [1]; 0.1 µg/mL (≈ 0.208 µM) in test [2]; 0.1 µg/mL (≈ 0.208 µM) in [3]; 2 µg/mL (≈ 4.16 µM) in test [6]; above 32 µg/mL in test [7]; above 4 µg/mL in [8]. For the same compound, the concentration for half-maximal inhibition (IC50) in test [10] is above 4 µg/mL; in test [11], 3.7 µg/mL (≈ 7.7 µM); in test [12] it was 0.3 µg/mL (≈ 0.624 µM). Also, the results for the pIC50 in [4], in [5] and in [9] were 5.90, 6.68 and 4.78, respectively.

These data come from ChEMBL document CHEMBL1157359, “Binding of ceftobiprole and comparators to the penicillin-binding proteins of Escherichia coli, Pseudomonas aeruginosa, Staphylococcus aureus, and Streptococcus pneumoniae” (Antimicrob Agents Chemother, 2007).
